Calls of active or inactive are those of the source. The calls are words filed in the database; no cut-off is given here.
Tests used:
TZM [1] = experiment: Toxicity in human TZM-bl cells assessed as reduction in cell proliferation at 10 uM incubated for 72 hrs by trypan blue staining based assay
TZM [2] = experiment: Toxicity in human TZM-bl cells assessed as reduction in cell proliferation at 10 uM incubated for 48 hrs by trypan blue staining based assay
[3] = system: Human immunodeficiency virus 1; experiment: Antiviral activity against CCR5-dependent HIV1 SF162 infected in human TZM-bl cells assessed as reduction in virus infection incubated for 48 hrs by luciferase reporter gene based viral neutralization assay; type: functional; details: Human immunodeficiency virus 1, SF162, TZM-bl
Summary of the method: (§1)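 Env-pseudotyped viruses made in 293T cells by proviral DNA transfection and titred by luciferase in TZM-bl cells. 200 TCID50 of virus preincubated 1 h at 37 °C with serially diluted compound (10 to 0.001 μM) in D-MEM/10% FBS. 10^4 TZM-bl cells per well with 15 μg/mL DEAE-dextran were then added, 37 °C, 48 h and 72 h. Four replicates per point. Luciferase read-out.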

[4] = system: Human immunodeficiency virus 1; experiment: Antiviral activity against CCR5-dependent HIV1 clade B isolate AC10 infected in human TZM-bl cells assessed as reduction in virus infection incubated for 48 hrs by luciferase reporter gene based viral neutralization assay; type: functional; details: Human immunodeficiency virus 1, clade B isolate AC10, 48 h; summary of the method: as §1
[5] = system: Vesicular stomatitis virus; experiment: Antiviral activity against VSV G SVA.MLV#922 infected in human TZM-bl cells assessed as reduction in virus infection incubated for 48 hrs by luciferase reporter gene based viral neutralization assay; type: functional; details: G SVA.MLV#922, TZM-bl; summary of the method: as §1
[6] = system: Human immunodeficiency virus 1; experiment: Antiviral activity against CXCR4-dependent HIV1 HXB2 infected in human TZM-bl cells assessed as reduction in virus infection incubated for 48 hrs by luciferase reporter gene based viral neutralization assay; type: functional; details: Human immunodeficiency virus 1, HXB2, TZM-bl; summary of the method: as §1
[7] = system: Human immunodeficiency virus 1; experiment: Antiviral activity against CCR5-dependent HIV1 clade B isolate QH0692 infected in human TZM-bl cells assessed as reduction in virus infection incubated for 72 hrs by luciferase reporter gene based viral neutralization assay; type: functional, organism-based
Summary of the method: (§2)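 Single-round infection of TZM-bl cells with env-pseudotyped virus at 200 TCID50, preincubated 1 h at 37 °C with serial compound dilutions (10 to 0.001 μM) in D-MEM with 10% FBS. TZM-bl cells (10^4/well) carrying 15 μg/mL DEAE-dextran were then added and cultured 48 and 72 h at 37 °C, 5% CO2. Luciferase RLU were read in four replicates per point. IC90 was the 90% RLU drop versus virus-only wells, minus cell-only background.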

[8] = system: Human immunodeficiency virus 1; experiment: Antiviral activity against CCR5-dependent HIV1 clade B isolate 6535 infected in human TZM-bl cells assessed as reduction in virus infection incubated for 48 hrs by luciferase reporter gene based viral neutralization assay; type: functional; details: Human immunodeficiency virus 1, clade B isolate 6535, TZM-bl; summary of the method: as §1
[9] = system: Human immunodeficiency virus 1; experiment: Antiviral activity against CCR5-dependent HIV1 clade B isolate PVO infected in human TZM-bl cells assessed as reduction in virus infection incubated for 72 hrs by luciferase reporter gene based viral neutralization assay; type: functional, organism-based; summary of the method: as §2
[10] = system: Human immunodeficiency virus 1; experiment: Antiviral activity against CCR5-dependent HIV1 SF162 infected in human TZM-bl cells assessed as reduction in virus infection incubated for 72 hrs by luciferase reporter gene based viral neutralization assay; type: functional, organism-based; summary of the method: as §2
[11] = system: Human immunodeficiency virus 1; experiment: Antiviral activity against CCR5-dependent HIV1 cladC isolate ZM214 infected in human TZM-bl cells assessed as reduction in virus infection incubated for 48 hrs by luciferase reporter gene based viral neutralization assay; type: functional; details: Human immunodeficiency virus 1, cladC isolate ZM214, TZM-bl; summary of the method: as §1
[12] = system: Human immunodeficiency virus 1; experiment: Antiviral activity against CCR5-dependent HIV1 clade B isolate AC10 infected in human TZM-bl cells assessed as reduction in virus infection incubated for 72 hrs by luciferase reporter gene based viral neutralization assay; type: functional, organism-based; summary of the method: as §2
[13] = system: Human immunodeficiency virus 1; experiment: Antiviral activity against CCR5-dependent HIV1 cladC isolate ZM214 infected in human TZM-bl cells assessed as reduction in virus infection incubated for 72 hrs by luciferase reporter gene based viral neutralization assay; type: functional, organism-based; summary of the method: as §2
[14] = system: Vesicular stomatitis virus; experiment: Antiviral activity against VSV G SVA.MLV#922 infected in human TZM-bl cells assessed as reduction in virus infection incubated for 72 hrs by luciferase reporter gene based viral neutralization assay; type: functional, organism-based; summary of the method: as §1
[15] = system: Human immunodeficiency virus 1; experiment: Antiviral activity against CCR5-dependent HIV1 clade B isolate QH0692 infected in human TZM-bl cells assessed as reduction in virus infection incubated for 48 hrs by luciferase reporter gene based viral neutralization assay; type: functional; details: Human immunodeficiency virus 1, clade B isolate QH0692, TZM-bl; summary of the method: as §1
[16] = system: Human immunodeficiency virus 1; experiment: Antiviral activity against CCR5-dependent HIV1 clade B isolate 6535 infected in human TZM-bl cells assessed as reduction in virus infection incubated for 72 hrs by luciferase reporter gene based viral neutralization assay; type: functional, organism-based; summary of the method: as §2
[17] = system: Human immunodeficiency virus 1; experiment: Antiviral activity against CCR5-dependent HIV1 clade B isolate PVO infected in human TZM-bl cells assessed as reduction in virus infection incubated for 48 hrs by luciferase reporter gene based viral neutralization assay; type: functional; details: Human immunodeficiency virus 1, clade B isolate PVO; summary of the method: as §1
[18] = system: Human immunodeficiency virus 1; experiment: Antiviral activity against CXCR4-dependent HIV1 HXB2 infected in human TZM-bl cells assessed as reduction in virus infection incubated for 72 hrs by luciferase reporter gene based viral neutralization assay; type: functional, organism-based; summary of the method: as §2

Row | SMILES | Activity (TZM [1]) | Activity (TZM [2]) | IC90 [3] [nM] | IC90 [4] [nM] | IC90 [5] [nM] | IC90 [6] [nM] | Activity [7] | IC90 [8] [nM] | Activity [9] | Activity [10] | IC90 [11] [nM] | Activity [12] | Activity [13] | Activity [14] | IC90 [15] [nM] | Activity [16] | IC90 [17] [nM] | Activity [18]
1 | Cc1nnc(C(C)C)n1[C@@H]1C[C@H]2CC[C@@H](C1)N2CC[C@H](NC(=O)C1CCC(F)(F)CC1)c1ccccc1 [MARAVIROC] | Non-Toxic | Non-Toxic | – | – | – | – | – | – | – | – | – | – | – | – | – | – | – | –
2 | Cc1nnc(C(C)C)n1[C@H]1C[C@H]2CC[C@@H](C1)N2CC[C@H](NC(=O)C1CCC(F)(F)CC1)c1ccccc1 [MARAVIROC] | – | – | 80 to 470 | 80 to 470 | > 10000 | > 10000 | Active | 80 to 470 | Active | Active | 80 to 470 | Active | Active | Active | 80 to 470 | Active | 80 to 470 | Active
3 | Cc1nnc(C(C)C)n1N1CC2CCCC(C1)N2CC[C@H](NC(=O)C1CCC(F)(F)CC1)c1ccccc1 | Non-Toxic | Non-Toxic | 90 to 3540 | 90 to 3540 | > 10000 | > 10000 | Active | 90 to 3540 | Active | Active | 90 to 3540 | Active | Active | Active | 90 to 3540 | Active | 90 to 3540 | Active
4 | Cc1nnc(C(C)C)n1N1CC2CCC(C1)N2CC[C@H](NC(=O)C1CCC(F)(F)CC1)c1ccccc1 | Non-Toxic | Non-Toxic | 20 to 1520 | 20 to 1520 | > 10000 | > 10000 | Active | 20 to 1520 | Active | Active | 20 to 1520 | Active | Active | Active | 20 to 1520 | Active | 20 to 1520 | Active

Reference: ChEMBL document CHEMBL4138064, “Diazabicyclo analogues of maraviroc: synthesis, modeling, NMR studies and antiviral activity” (Medchemcomm, 2017)
